One block for each substance: values may come before it.
Key:
IgG [1] = conditions: ref [16],[17]; cited from earlier work
human IgG [2] = assay: Fluorescence intensity mix-and-read assay, human IgG titration; type: binding
Procedure, shortened: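 Human IgG (0–2.5 g/L) diluted in PBS and mixed 1:1 with fluorescein-Ahx-labelled Fc-III peptide probe in PBS; probe tested at 25–500 nM, and at 50 nM and 2000 nM for linear quantitation. Plate read immediately, intensity at Ex 485/Em 535 nm. Normalised intensity is the fold change over probe alone without IgG.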

IgG [3] = conditions: cited from earlier work
[4] = biological target: adalimumab biosimilar IgG1 (Homo sapiens, UniProt P01857); assay: Fluorescence intensity, adalimumab biosimilar in CHO cell culture fluid; type: binding
Procedure, shortened: (§1)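 CHO-S cells grown in CD CHO medium with 4 mM L-glutamine to 3.31 × 10^6 cells/mL at 96.1% viability. Fluid clarified by 8000×g for 30 min, then 0.2 µm filtration. Antibody spiked into this fluid and mixed 1:1 with 100 nM Fc-III probe in PBS; read immediately at Ex 485/Em 535 nm. Detection limit is signal above blank + 3 StdDev of blank.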

[5] = Fluorescence intensity of probe with hydroxypropyl-β-cyclodextrin; type: physicochemical; conditions: 50 nM probe; increasing HP-β-cyclodextrin
human IgG [6] = assay: Fluorescence polarization mix-and-read assay, human IgG titration; type: binding; conditions: 50 nM probe, human IgG 0 to 2.5 g/L
Procedure, shortened: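 Fluorescein-labelled probes (Fc-III peptide, protein G, peptide-H) at 50 nM mixed with human IgG at 0–2.5 g/L in PBS. Polarisation read immediately at Ex 485/Em 535 nm. mP is (I∥ − I⊥)/(I∥ + I⊥) × 1000. Curves fitted with a 4-parameter logistic.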

human IgG [7] = conditions: ref [40],[41]; cited from earlier work
murine-IgG1 = assay: Fluorescence intensity, murine IgG1 in CHO cell culture fluid; type: binding
Procedure, shortened: as §1

polyclonal human IgG [8] = assay: Fluorescence intensity, human IgG in CHO cell culture fluid; type: binding
Procedure, shortened: as §1

murine IgG1 = conditions: ref [41]; cited from earlier work
polyclonal human IgG [9] = assay: Fluorescence polarization, human IgG in CHO cell culture fluid; type: binding; conditions: 100 nM probe in CHO-CCF
human-IgG = assay: SpA competition with Fc-III probe/human IgG mixture, fluorescence intensity; type: binding; conditions: IgG 0.005 g/L (30 nM), Fc-III probe 50 nM, 120 min
Procedure, shortened: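 Unlabelled SpA serially diluted in PBS and added at 0.02 nM–1 µM final to human IgG (33 nM, 0.005 g/L) plus Fc-III probe (50 nM). PBS alone served as negative control. Incubated 120 min for equilibration, then fluorescence intensity read at Ex 485/Em 535 nm.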

Chain of adalimumab biosimilar IgG1 (P01857 1-330 isoform P01857-1, other chains not shown): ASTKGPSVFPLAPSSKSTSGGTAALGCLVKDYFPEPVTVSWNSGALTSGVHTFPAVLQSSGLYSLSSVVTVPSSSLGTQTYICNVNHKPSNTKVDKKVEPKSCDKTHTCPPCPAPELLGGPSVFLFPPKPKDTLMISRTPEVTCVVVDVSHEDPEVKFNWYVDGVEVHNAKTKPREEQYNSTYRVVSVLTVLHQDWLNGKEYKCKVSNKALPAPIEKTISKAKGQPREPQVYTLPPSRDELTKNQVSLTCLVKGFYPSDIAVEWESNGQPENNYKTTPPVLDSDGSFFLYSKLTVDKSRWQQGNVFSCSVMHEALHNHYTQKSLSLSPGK

Substance: fluorescein-labeled protein A (SpA): fluorescein-labeled protein A, literature comparison
- IgG binding-induced fluorescence enhancement of fluorescein-labeled protein A (IgG [1]): IgG binding-induced fluorescence enhancement

- Fluorescence intensity increase ([4]; 100 nM probe in CHO-CCF, 2.5 g/L adalimumab (IgG1 mAb)): ~ 1.8 fold
- Adalimumab biosimilar detected down to ([4]; CHO cell culture fluid, fluorescence intensity): 100 ng/mL
Substance: Fluorescein-Ahx-DCAWHLGELVWCT-NH2 (disulfide) [Fc-III probe]
- Fold increase in fluorescence intensity at lowest IgG concentration (human IgG [2]; 25 nM probe, 0.00025 g/L IgG): 1.16 fold
- Linear quantitation range (IgG concentration) (human IgG [2]; 2000 nM Fc-III probe, listed as fluorescein labeled Fc-III): 0.025 to 0.1 g/L
- Binding affinity for IgG, Fc-III versus SpG (IgG [3]): comparable binding affinity for IgG
- Fluorescence intensity increase on addition of HPβCD [5]: 2.1 fold
- Polarization dynamic range, difference between bound and free probe (Δ mP) (human IgG [6]; 96-well plate, Ex 485 nm/Em 535 nm): 260 mP
- Lowest IgG concentration required to produce half-maximal response (human IgG [6]; fluorescence polarization): 0.001 g/L
- Binding of human IgG (subtypes 1–4) to Fc-III relative to pure IgG1 (human IgG [7]): binds Fc-III less well than pure IgG1
- Detection limit (murine-IgG1; murine IgG1, 100 nM probe in CHO-CCF): 0.1 g/L
- Detection limit for murine IgG1 relative to human IgG (murine-IgG1; murine IgG1 versus human IgG): 1000 times
- Fluorescence intensity increase (polyclonal human IgG [8]; 100 nM probe in CHO-CCF, 2.5 g/L human IgG): ~ 1.8 fold
- Limit of detection compared with HPLC or ELISA (polyclonal human IgG [8]; IgG in CHO-CCF): comparable to those of HPLC or ELISA
- Limit of detection by fluorescence intensity (polyclonal human IgG [8]; human IgG, 100 nM probe in CHO-CCF, signal > blank intensity + 3StdDev of blank): 0.00025 g/L
- Binding to murine IgG1 (murine IgG1): binds relatively poorly
- Polarization changes, human IgG versus adalimumab biosimilar (polyclonal human IgG [9]): nearly identical fluorescence polarization changes

Substance: SpA: unlabeled Staphylococcal protein A, competitor binding to the same location on Fc as Fc-III
- Fluorescence intensity of Fc-III/IgG mixture with 500 nM SpA (human-IgG; 500 nM SpA): fell to that of free Fc-III probe
- Effect of unlabeled SpA on emission intensity of IgG/Fc-III probe mixture (human-IgG; SpA 0.02 nM to 1 µM in PBS): markedly diminished

— article PMC8525972 (mAbs, 2021)
